Assay outcomes from PubChem BioAssay.
CHO parental Ca – counter-screen: ATP calcium response change in parental CHO cells | 330,000 tested, 0.63% active | AID 463079 | inhibition, % at 5.6 µM | parental CHO-K1, ATP-induced calcium, Fluo-8 fluorescence;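 active = inhibition above that plate's mean sample inhibition plus 3 SD, cut at about 26% in these data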;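 note: 0% = ATP-challenged DMSO wells and 100% = DMSO wells without ATP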
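Measured by: calcium-sensitive Fluo-8 fluorescence / Test system: CHO parental line / Controls: ATP-challenged DMSO wells low, unchallenged DMSO wells high / Measure: % inhibition / Compound: single nominal dose of 5.6 µM per compound / Replicates: single well per compound, no replicates / Reagent: ATP as calcium-mobilizing challenge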
GalR3 antag – blocks the human galanin receptor 3. O60755. HEK293 GalR3-CNG cAMP membrane potential fluorescence; galR3 body fused to GalR1 C-terminus. inhibition, % at 3 µM. 360,000 tested, 0.44% active. AID 651719;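 active = inhibition above the screen-wide average plus 3 SD, cut at about 13% in these data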;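 note: forskolin and galanin both at EC90 stimulate the cells; cAMP rise reported by CNG channel membrane potential dye signal; 0% = forskolin plus galanin with DMSO and 100% = forskolin alone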
Target sequence (O60755 1-299 limits assumed): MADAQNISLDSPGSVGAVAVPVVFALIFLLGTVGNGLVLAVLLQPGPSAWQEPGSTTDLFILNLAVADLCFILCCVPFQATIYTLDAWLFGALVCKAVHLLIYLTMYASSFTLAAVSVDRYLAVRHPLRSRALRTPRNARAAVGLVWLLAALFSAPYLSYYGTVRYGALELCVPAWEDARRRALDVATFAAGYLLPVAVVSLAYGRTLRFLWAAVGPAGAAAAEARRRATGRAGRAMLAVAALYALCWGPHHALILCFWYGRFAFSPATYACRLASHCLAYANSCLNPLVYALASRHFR
OX1R antag-1 – human HCRTR1 antagonism. O43613. 330,000 tested, 0.43% active. AID 434989. CHO/OX1R cells, Fluo-8 calcium fluorescence, orexin A. inhibition, % at 5 µM;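 active = inhibition above its plate's threshold, mean inhibition of all tested compounds on the plate plus 3 SD, cut at about 37% in these data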;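 note: 0% = orexin A challenge wells and 100% = SB-334867-A antagonist wells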
GPR7 antagonist – blocks human GPR7 receptor signaling | P48145 | GPR7-expressing cells, fluorescence antagonist assay | inhibition, % at 4.4 µM | 290,000 tested, 1.1% active | AID 1861; in the data active = inhibition above about 16%, passing the limit was not always enough;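 note: cells stimulated with the agonist NPW; 0% = agonist with vehicle and 100% = vehicle without agonist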
Target sequence (P48145 whole entry, looked up): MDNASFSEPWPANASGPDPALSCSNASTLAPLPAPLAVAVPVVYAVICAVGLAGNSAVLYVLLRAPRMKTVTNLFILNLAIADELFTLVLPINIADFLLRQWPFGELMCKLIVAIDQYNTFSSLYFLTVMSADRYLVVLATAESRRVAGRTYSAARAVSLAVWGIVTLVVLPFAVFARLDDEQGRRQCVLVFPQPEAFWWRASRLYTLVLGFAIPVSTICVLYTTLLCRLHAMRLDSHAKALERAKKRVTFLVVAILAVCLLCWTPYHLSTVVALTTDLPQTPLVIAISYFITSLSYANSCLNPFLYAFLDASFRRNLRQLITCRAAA
OX1R antag-2 – blocks the human orexin 1 receptor | 330,000 tested, 1.8% active | inhibition, % at 6.6 µM | AID 485270 | OX1R-expressing cells, FRET antagonist read-out; in the data active = inhibition mostly above about 38%, no sharp cut-off; inactive = mostly below about 40%;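 note: 0% = agonist challenge alone and 100% = reference antagonist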
* hit, by the source's call; . = no result given. Rows were chosen to be rich in hits. Some 3.1% of all compounds tested hit in one or more screens of this group.

SMILES	CHO parental Ca	GalR3 antag	OX1R antag-1	GPR7 antagonist	OX1R antag-2
O=C(NCCc1ccc(F)cc1)C(=O)NCC1CCCN1S(=O)(=O)c1cccs1 (centres undefined)	-20	-3	16	.	69*
Cn1cc(CCOCc2ccccc2)c2ccccc21	.	-6	.	.	.
Cc1ccc(NC(=O)CSc2ccccn2)cc1S(=O)(=O)N1CCOCC1	-24	-4	-16	-13	9
COc1ccc(N2CCN(C3CC(=O)N(Cc4ccccc4)C3=O)CC2)cc1 (centres undefined)	-17	-4	-13	-17	14
Cc1nn(-c2ccccc2)c(Cl)c1CN(C(=O)CCl)c1cccc2ccccc12	-12	-10	-19	32*	23
COc1ccccc1OCCNC(=O)CN(c1cccc(C)c1)S(=O)(=O)c1ccccc1	-25	1	17	-18	72*
COc1ccccc1-c1noc2c1C(=O)N(Cc1cn(-c3ccccc3OC)nn1)CC2	.	-3	.	.	.
O=C(COc1ccccc1)Nc1nc2cc3c(cc2s1)OCO3	31*	-1	0	-20	18
O=C(Cn1nnc(-c2ccccc2NC(=O)c2ccccc2F)n1)NC1CCCC1	32*	-2	40	-2	18
CC(C)(C)c1csc(Sc2ncccc2[N+](=O)[O-])n1	-11	-1	-26	-21	11
COc1c(C)cc(C(=O)C2CCCN(C(=O)c3ccc4[nH]ccc4c3)C2)cc1C (centres undefined)	-19	-2	-11	-6	75*
CN[C@H]1C[C@H]2c3[nH]c4c(-c5ccc6c(c5)OCO6)cccc4c3CCN2C(=O)[C@H]1[C@H](C)O	.	-6	.	.	.
FC(F)(F)c1nc(N2CCCC2)ncc1-c1nnnn1-c1ccc(Cl)cc1	47*	-3	61*	-6	50
Cc1cccc(CCN=c2c([N+](=O)[O-])nn(-c3ccccc3)n2O)c1	-9	-2	-10	1	34
CC1Cc2ccccc2N1C(=O)C1CCCN(S(=O)(=O)c2cccc3cccnc23)C1 (centres undefined)	-17	-2	-6	-10	58*
Cc1cc(-c2ccc(C)c(S(=O)(=O)NCc3cccc(Br)c3)c2)on1	3	2	9	14	38*
Cc1cc(Oc2cccnc2)ccc1NC(=O)CCc1c[nH]c2ccccc12	.	-6	.	.	.
O=C1CC2(CCN1)CCN(Cc1ccccc1)CC2	.	-4	.	.	.
CCC(=O)c1ccc(OCc2ccccc2)c(OC)c1	-8	-5	-25	-8	21
O=C(NCc1ccco1)c1ccc2c(c1)C(=O)c1ccccc1-2	-12	-4	-11	-13	37*
Cc1ccc(Cc2c(-c3ccccc3)nc3cc(C)c(Br)c(C)n23)cc1	.	-5	.	.	.
CN(C)CCN1CCN(C(c2ccnc3ccccc23)c2nnnn2-c2ccc3c(c2)OCCO3)CC1 (centres undefined)	.	-4	.	.	.
CNc1ccc(/C=C(\C#N)c2ccccn2)cc1[N+](=O)[O-]	14	-3	7	4	41
Clc1ccc(-c2nnc(CSc3nnc(-c4cccs4)n3Cc3ccccc3)o2)cc1	23	3	4	20	47*
COc1ccc(OC)c2c1C(=O)c1ccccc1C2=O	10	5	17	-1	65*
SMILES	CHO parental Ca	GalR3 antag	OX1R antag-1	GPR7 antagonist	OX1R antag-2
C=CCN1C(=O)c2ccc(C(=O)N(C)CC(=O)Nc3ccc(OCC)c(OCC)c3)cc2C1=O	39*	-1	-5	.	27
CC(/C=N/NC(=O)c1cc(-c2ccc(C)o2)[nH]n1)=C\c1ccccc1	-14	-7	2	-9	59*
Cc1cc(-c2ccco2)c(C#N)c2nc3ccccc3n12	-7	1	-15	-1	100*
CCC(C)(C(=O)NC1CCCC1)N(Cc1cccs1)C(C)=O (centres undefined)	-3	-5	-18	-10	17
C=CCSc1nnc(-c2cc3c(-c4ccccc4)nn(C)c3s2)n1C	-29	0	-4	-6	75*
CCCc1cc(C(=O)Nc2cccc(-c3nn[nH]n3)c2)sc1C	.	-5	.	.	.
Nc1nc(Cl)cc(N2CCC(c3cc(-c4ccc(Cl)cc4Cl)n[nH]3)CC2)n1	32*	-8	1	-3	10
COc1ccc(CCNC(=O)c2ccc(OC)c(OC)c2)cc1OC	2	-6	15	-14	24
O=[N+]([O-])c1c(NCCCO)cc(Sc2nc3ccccc3s2)c2nonc12	51*	.	54*	4	45*
Nc1nc(-c2cccnc2)nc2sc3c(c12)CCCC3	-9	-3	-10	6	70*
Cc1cc(NC(=O)c2ccc(N3CCCC3)c([N+](=O)[O-])c2)no1	-10	-4	-17	12	17
O=C(COC(=O)c1ccccc1NS(=O)(=O)c1ccc(Cl)cc1)NCc1ccccc1	-9	1	-26	-2	49*
COc1ccccc1N(CC(=O)Nc1cc(S(=O)(=O)N(C)C)ccc1C)S(=O)(=O)c1cccs1	-16	0	26	.	34*
CC(C)C[C@@H]1COc2cccc(N3CCCC3)c2S(=O)(=O)N1	.	-6	.	.	.
O=C(N/N=C/c1cn(-c2cccs2)nc1-c1ccccc1)c1ccc(O)cc1	-24	-3	8	-9	65*
Cc1ccc2[nH]c3c(N4CCN(Cc5ccccc5)CC4)ncnc3c2c1	28	10	14	-14	80*
Cc1c(N)c(C(C)(C)C)cc(C(C)(C)C)c1[N+](=O)[O-]	-22	-3	-30	-18	18
COc1ccc(Cl)cc1C(=O)Nc1ccccc1N1CCN(C(=O)C(C)C)CC1	-19	-1	-41	20*	14
COc1cccc2cc(C(=O)c3ccc([N+](=O)[O-])cc3)oc12	-13	-5	-19	3	17
O=C(N[C@H](C(=O)N1CCC[C@H]1C(=O)NCCc1ccccc1Cl)c1ccccc1)c1cccs1	.	-4	.	.	.
O=C(Nc1ccc([N+](=O)[O-])cc1)Nc1cnccn1	2	1	6	13	67*
COc1ccccc1N1CCN(c2ccc(N3C(=O)CCC3=O)cc2[N+](=O)[O-])CC1	57*	-4	11	-13	54
CCCn1nc(NS(=O)(=O)c2cccc3nonc23)c2cc3cc(C)ccc3nc21	-16	-7	-11	-8	33
COc1cccc(/C=N/NC(=O)CSCC(=O)Nc2ccccc2)c1O	-16	-8	-13	-8	59*
c1ccc(-c2nc3c(ccc4ccccc43)[nH]2)nc1	-13	-4	-9	2	71*
O=C(NC(Nc1nc2ccc([N+](=O)[O-])cc2s1)(C(F)(F)F)C(F)(F)F)c1ccccc1Cl	33*	7	25	43*	90*
CC(=O)Nc1ccc(N2C(=O)c3cccc4c(O)ccc(c34)C2=O)cc1	58*	-4	61*	25	16
CCc1ccc(S(=O)(=O)NCc2cn3ccsc3n2)s1	-1	-3	-7	-7	14
